Results taken from ChEMBL document CHEMBL4257498, “Antitumor effects of melanin from Lachnum YM226 and its derivative in H22 tumor-bearing mice” (Medchemcomm, 2018).
Activity calls are given as the source filed them. The calls are words filed in the database; no cut-off is given here.

Legend:
Mus musculus [1] = test: Immunostimulatory activity in Kunming mouse implanted with mouse H22 cells assessed as increase in serum IL-6 level at 200 mg/kg, ig once daily for 12 days measured at 24 hrs post last dose by ELISA; assay type: functional, organism-based
Outline: (§1)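 Serum came from H22 sc tumor-bearing mice dosed intragastrically once daily for 12 days, collected 24 h after the last dose from the orbital plexus (3000g, 10 min, stored at –80 °C). IL-2, IL-6, TNF-α, IFN-γ, VEGF and bFGF were measured by commercial ELISA kits following the manufacturer's protocol.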

Mus musculus [2] = test: Immunosuppressive effect in Kunming mouse implanted with mouse H22 cells assessed as thymus index at 50 mg/kg, ig once daily for 12 days measured at 24 hrs post last dose (reference value: 0.13 +/- 0.06%); assay type: ADME, organism-based; settings: in vivo, po
H22 [3] = test: Antitumor activity against mouse H22 cells implanted in Kunming mouse assessed as necrotic and apoptotic region at 50 to 200 mg/kg, ig once daily for 12 days measured at 24 hrs post last dose by hematoxylin and eosin staining based microscopic method; assay type: functional, organism-based
Outline: (§2)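 H22 cells given 0.2 mL of 1 × 10^6 cells per mL subcutaneously in the right axilla. Treatment began on day 3, […]. Dosing was intragastric in saline, once daily for 12 days, n = 10 per group. Mice were killed 24 h after the last dose. Tumors were fixed in buffered neutral 10% formalin, paraffin-embedded, cut at 4 μm, HE-stained and examined by light microscopy at 400×.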

Mus musculus [4] = test: Decrease in leukocyte infiltration in Kunming mouse implanted with mouse H22 cells at 50 to 200 mg/kg, ig once daily for 12 days measured at 24 hrs post last dose by hematoxylin and eosin staining based microscopic method; assay type: functional, organism-based; outline: as §2
Mus musculus [5] = test: Immunosuppressive effect in Kunming mouse implanted with mouse H22 cells assessed as thymus index at 200 mg/kg, ig once daily for 12 days measured at 24 hrs post last dose (reference value: 0.13 +/- 0.06%); assay type: ADME, organism-based; settings: in vivo, po
Mus musculus [6] = test: Immunostimulatory activity in Kunming mouse implanted with mouse H22 cells assessed as increase in serum IL-2 level at 200 mg/kg, ig once daily for 12 days measured at 24 hrs post last dose by ELISA; assay type: functional, organism-based; outline: as §1
H22 [7] = test: Antitumor activity against mouse H22 cells implanted in Kunming mouse assessed as decrease in nuclear to cytoplasmic ratio at 50 to 200 mg/kg, ig once daily for 12 days measured at 24 hrs post last dose by hematoxylin and eosin staining based microscopic method; assay type: functional, organism-based; outline: as §2
Mus musculus [8] = test: Hepatotoxicity in Kunming mouse implanted with mouse H22 cells assessed as increase in serum ALT level at 50 to 200 mg/kg, ig once daily for 12 days measured at 24 hrs post last dose; assay type: toxicity, organism-based; settings: in vivo, po
Outline: (§3)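 Mice bore sc H22 tumors and received intragastric doses once daily for 12 days (n = 10). Blood was drawn from the orbital venous plexus 24 h after the last dose. It was allowed to clot and centrifuged at 3000g for 10 min, and the serum was stored at –80 °C. AST, ALT, CRE, BUN and UA were measured with commercial kits.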

Mus musculus [9] = test: Immunosuppressive effect in Kunming mouse implanted with mouse H22 cells assessed as spleen index at 50 mg/kg, ig once daily for 12 days measured at 24 hrs post last dose (reference value: 0.54 +/- 0.09%); assay type: ADME, organism-based; settings: in vivo, po
Mus musculus [10] = test: Hepatotoxicity in Kunming mouse implanted with mouse H22 cells assessed as increase in serum AST level at 50 to 200 mg/kg, ig once daily for 12 days measured at 24 hrs post last dose; assay type: toxicity, organism-based; settings: in vivo, po; outline: as §3
Mus musculus [11] = test: Toxicity in Kunming mouse implanted with mouse H22 cells assessed as increase in body weight at 50 mg/kg, ig once daily for 12 days measured every 3 days during compound dosing; assay type: organism-based; settings: in vivo, po
Outline: (§4)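 H22 sc tumor-bearing mice were dosed intragastrically once daily for 12 days (0.2 mL, n = 10). Mice were weighed every three days and doses adjusted accordingly. Body weight gain = (final – initial body weight)/initial body weight.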

Mus musculus [12] = test: Toxicity in Kunming mouse implanted with mouse H22 cells assessed as increase in body weight at 200 mg/kg, ig once daily for 12 days measured every 3 days during compound dosing; assay type: organism-based; settings: in vivo, po; outline: as §4
Mus musculus [13] = test: Renal toxicity in Kunming mouse implanted with mouse H22 cells assessed as increase in serum BUN level at 50 to 200 mg/kg, ig once daily for 12 days measured at 24 hrs post last dose; assay type: organism-based; settings: in vivo, po; outline: as §3
H22 [14] = test: Antitumor activity against mouse H22 cells implanted in Kunming mouse assessed as tumor growth inhibition administered ig once daily for 12 days measured at 24 hrs post last dose; assay type: functional
Outline: (§5)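 Sc H22 implant (0.2 mL, 1 × 10^6 cells per mL, right axilla). Intragastric dosing started 3 days later, once daily for 12 days in 0.2 mL; saline control; 10 mice per group. Tumors were excised and weighed 24 h after the last dose. Inhibition rate = (1 – mean treated tumor weight/mean model tumor weight) × 100%. Caliper volume taken every 2 days as A × B2/2.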

Mus musculus [15] = test: Decrease in serum bFGF level in Kunming mouse implanted with mouse H22 cells at 50 to 200 mg/kg, ig once daily for 12 days measured at 24 hrs post last dose by ELISA; assay type: functional, organism-based; outline: as §1
Mus musculus [16] = test: Immunostimulatory activity in Kunming mouse implanted with mouse H22 cells assessed as increase in serum IL-2 level at 50 mg/kg, ig once daily for 12 days measured at 24 hrs post last dose by ELISA; assay type: functional, organism-based; outline: as §1
H22 [17] = test: Antitumor activity against mouse H22 cells implanted in Kunming mouse assessed as decrease in hepatoma cell density at 200 mg/kg, ig once daily for 12 days measured at 24 hrs post last dose by hematoxylin and eosin staining based microscopic method; assay type: functional, organism-based; outline: as §2
Mus musculus [18] = test: Immunosuppressive effect in Kunming mouse implanted with mouse H22 cells assessed as liver index at 200 mg/kg, ig once daily for 12 days measured at 24 hrs post last dose (reference value: 4.17 +/- 0.68%); assay type: ADME, organism-based; settings: in vivo, po
Mus musculus [19] = test: Immunosuppressive effect in Kunming mouse implanted with mouse H22 cells assessed as spleen index at 200 mg/kg, ig once daily for 12 days measured at 24 hrs post last dose (reference value: 0.54 +/- 0.09%); assay type: ADME, organism-based; settings: in vivo, po
Mus musculus [20] = test: Immunostimulatory activity in Kunming mouse implanted with mouse H22 cells assessed as increase in serum IL-6 level at 50 mg/kg, ig once daily for 12 days measured at 24 hrs post last dose by ELISA; assay type: functional, organism-based; outline: as §1
Mus musculus [21] = test: Renal toxicity in Kunming mouse implanted with mouse H22 cells assessed as increase in serum CRE level at 50 to 200 mg/kg, ig once daily for 12 days measured at 24 hrs post last dose; assay type: organism-based; settings: in vivo, po; outline: as §3
Mus musculus [22] = test: Immunostimulatory activity in Kunming mouse implanted with mouse H22 cells assessed as increase in serum IFNgamma level at 200 mg/kg, ig once daily for 12 days measured at 24 hrs post last dose by ELISA; assay type: functional, organism-based; outline: as §1
Mus musculus [23] = test: Renal toxicity in Kunming mouse implanted with mouse H22 cells assessed as increase in serum UA level at 50 to 200 mg/kg, ig once daily for 12 days measured at 24 hrs post last dose; assay type: organism-based; settings: in vivo, po; outline: as §3
Mus musculus [24] = test: Decrease in tumor hemorrhage in Kunming mouse implanted with mouse H22 cells at 50 to 200 mg/kg, ig once daily for 12 days measured at 24 hrs post last dose by hematoxylin and eosin staining based microscopic method; assay type: functional, organism-based; outline: as §2
Mus musculus [25] = test: Decrease in serum VEGF level in Kunming mouse implanted with mouse H22 cells at 50 to 200 mg/kg, ig once daily for 12 days measured at 24 hrs post last dose by ELISA; assay type: functional, organism-based; outline: as §1
Mus musculus [26] = test: Immunostimulatory activity in Kunming mouse implanted with mouse H22 cells assessed as increase in serum TNFalpha level at 200 mg/kg, ig once daily for 12 days measured at 24 hrs post last dose by ELISA; assay type: functional, organism-based; outline: as §1
H22 [27] = test: Antitumor activity against mouse H22 cells implanted in Kunming mouse assessed as tumor growth inhibition at 200 mg/kg, ig once daily for 12 days measured at 24 hrs post last dose relative to control; assay type: functional; settings: H22, po, read-out: TGI; outline: as §5
Mus musculus [28] = test: Immunosuppressive effect in Kunming mouse implanted with mouse H22 cells assessed as liver index at 50 mg/kg, ig once daily for 12 days measured at 24 hrs post last dose (reference value: 4.17 +/- 0.68%); assay type: ADME, organism-based; settings: in vivo, po
H22 [29] = test: Antitumor activity against mouse H22 cells implanted in Kunming mouse assessed as tumor growth inhibition at 50 mg/kg, ig once daily for 12 days measured at 24 hrs post last dose relative to control; assay type: functional; settings: H22, po, read-out: TGI; outline: as §5

Activity_index (Mus musculus [2]): 0.15% | Activity_index (Mus musculus [5]): 0.16% | Activity_index (Mus musculus [9]): 0.48% | Activity_index (Mus musculus [18]): 3.79% | Activity_index (Mus musculus [19]): 0.48% | Activity_index (Mus musculus [28]): 3.72%
Structure (SMILES): COc1c(O)cc2cc(C(=O)O)n(C)c2c1C1=c2cc(C(=O)O)[nH]c2=C(Cc2cc(C(=O)O)[nH]c2C(=O)O)C(=O)C1=O
Activity (Mus musculus [1]): Active | Activity (H22 [3]): Active | Activity (Mus musculus [4]): Active | Activity (Mus musculus [6]): Active | Activity (H22 [7]): Active | Activity (Mus musculus [8]): Non-Toxic | Activity (Mus musculus [10]): Non-Toxic | Activity (Mus musculus [11]): 8.2 g | Activity (Mus musculus [12]): 7.56 g | Activity (Mus musculus [13]): Non-Toxic | TGI (H22 [14]): Dose-dependent effect | Activity (Mus musculus [15]): Active | Activity (Mus musculus [16]): Active | Activity (H22 [17]): Active | Activity (Mus musculus [20]): Active | Activity (Mus musculus [21]): Non-Toxic | Activity (Mus musculus [22]): Active | Activity (Mus musculus [23]): Non-Toxic | Activity (Mus musculus [24]): Active | Activity (Mus musculus [25]): Active | Activity (Mus musculus [26]): Active | inhibition in vivo at 200 mg/kg (H22 [27]): 35% | inhibition in vivo at 50 mg/kg (H22 [29]): 32.3%
